Reference: ChEMBL document CHEMBL5724801, “EUbOPEN Chemogenomics Library - Multiplex” (2024)
Values joined by “and” are separate entries in the source; they are usually repeats but may differ in a detail not shown here. Equal entries are not always repeated.

Test system: U2OS
Experiment: Multiplex assay against U2OS
Format: toxicity, cell-based
Conditions: human
How it was run: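 Four dyes were applied at seeding to live cells: Hoechst33342, BioTracker Green Microtubule Cytoskeleton Dye, MitoTracker Red and Annexin V Alexa Fluor 680. Imaging after compound addition used a CQ1 microscope at 37°C and 5% CO2. CellPathfinder machine-learning gating then sorted cells into Hoechst high-intensity objects or normal cells, normal cells into healthy, pyknosed or fragmented nuclei, and pyknosed cells into mitotic or apoptotic, with tubulin, mitochondrial-mass and membrane-permeability phenotypes given as per cents of healthy-nucleus cells.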

[1] = 12 h, 1 µM, compound concentration 1 uM
[2] = 12 h, 10 µM, compound concentration 10 uM
[3] = 24 h, 1 µM, compound concentration 1 uM
[4] = 24 h, 10 µM, compound concentration 10 uM
[5] = 48 h, 1 µM, compound concentration 1 uM
[6] = 48 h, 10 µM, compound concentration 10 uM

## CC(C)c1ccc(/C=N/NC(=O)c2ccc(O)cc2)cc1
[1]
  Population Apoptotic (%): 41.67% and 26.09%
  Population Fragmented Nuclei (%): 0.58% and 4.67%
  Population Healthy Nuclei (%): 88.92% and 80%
  Population Hoechst High Intensity Objects (%): 0%
  Population Membrane Permeable-Phenotype (%): 2.62% and 5.83%
  Population Mitochondria Different-Phenotype (%): 0% and 12.5%
  Population Mitotic Cells (%): 58.33% and 73.91%
  Population Normal (%): 100%
  Population Pyknosed Nuclei (%): 10.5% and 15.33%
  Population Tubulin-Different-Phenotype (%): 1.64% and 1.67%
  Total Cell Count: 343 and 150
[2]
  Population Apoptotic (%): 32.5% and 45%
  Population Fragmented Nuclei (%): 1.02% and 0%
  Population Healthy Nuclei (%): 88.75% and 85.4%
  Population Hoechst High Intensity Objects (%): 0%
  Population Membrane Permeable-Phenotype (%): 2.88% and 2.56%
  Population Mitochondria Different-Phenotype (%): 0% and 5.98%
  Population Mitotic Cells (%): 67.5% and 55%
  Population Normal (%): 100%
  Population Pyknosed Nuclei (%): 10.23% and 14.6%
  Population Tubulin-Different-Phenotype (%): 2.59% and 0%
  Total Cell Count: 391 and 137
[3]
  Population Apoptotic (%): 30.95% and 46.15%
  Population Fragmented Nuclei (%): 2.35% and 1.61%
  Population Healthy Nuclei (%): 88.68% and 84.41%
  Population Hoechst High Intensity Objects (%): 0%
  Population Membrane Permeable-Phenotype (%): 1.69% and 3.18%
  Population Mitochondria Different-Phenotype (%): 0.48% and 8.92%
  Population Mitotic Cells (%): 69.05% and 53.85%
  Population Normal (%): 100%
  Population Pyknosed Nuclei (%): 8.97% and 13.98%
  Population Tubulin-Different-Phenotype (%): 1.69% and 0.64%
  Total Cell Count: 468 and 186
[4]
  Population Apoptotic (%): 51.02% and 50%
  Population Fragmented Nuclei (%): 1.12% and 2.26%
  Population Healthy Nuclei (%): 89.72% and 86.44%
  Population Hoechst High Intensity Objects (%): 0%
  Population Membrane Permeable-Phenotype (%): 1.88% and 2.61%
  Population Mitochondria Different-Phenotype (%): 0% and 3.92%
  Population Mitotic Cells (%): 48.98% and 50%
  Population Normal (%): 100%
  Population Pyknosed Nuclei (%): 9.16% and 11.3%
  Population Tubulin-Different-Phenotype (%): 1.25% and 0%
[5]
  Population Apoptotic (%): 38.46% and 51.11%
  Population Fragmented Nuclei (%): 2.73% and 1.73%
  Population Healthy Nuclei (%): 87.74% and 85.3%
  Population Hoechst High Intensity Objects (%): 0.1% and 0%
  Population Membrane Permeable-Phenotype (%): 0.6% and 3.04%
  Population Mitochondria Different-Phenotype (%): 0.12% and 6.42%
  Population Mitotic Cells (%): 61.54% and 48.89%
  Population Normal (%): 99.9% and 100%
  Population Pyknosed Nuclei (%): 9.54% and 12.97%
  Population Tubulin-Different-Phenotype (%): 0.6% and 1.35%
  Total Cell Count: 955 and 347
[6]
  Population Apoptotic (%): 46.51% and 53.12%
  Population Fragmented Nuclei (%): 4.03% and 1.37%
  Population Healthy Nuclei (%): 87.3% and 87.67%
  Population Hoechst High Intensity Objects (%): 0%
  Population Membrane Permeable-Phenotype (%): 1.15% and 3.52%
  Population Mitochondria Different-Phenotype (%): 0% and 5.47%
  Population Mitotic Cells (%): 53.49% and 46.88%
  Population Normal (%): 100%
  Population Pyknosed Nuclei (%): 8.67% and 10.96%
  Population Tubulin-Different-Phenotype (%): 1.39% and 0%

## S=c1[nH]nc(-c2cccs2)n1-c1ccccc1
[1]
  Population Apoptotic (%): 50% and 31.82%
  Population Fragmented Nuclei (%): 2.88% and 1.49%
  Population Healthy Nuclei (%): 87.7% and 82.09%
  Population Hoechst High Intensity Objects (%): 0%
  Population Membrane Permeable-Phenotype (%): 0% and 3.64%
  Population Mitochondria Different-Phenotype (%): 0.3% and 2.73%
  Population Mitotic Cells (%): 50% and 68.18%
  Population Normal (%): 100%
  Population Pyknosed Nuclei (%): 9.42% and 16.42%
  Population Tubulin-Different-Phenotype (%): 0.3% and 0%
  Total Cell Count: 382 and 134
[2]
  Population Apoptotic (%): 41.82% and 31.25%
  Population Fragmented Nuclei (%): 1.86% and 4.61%
  Population Healthy Nuclei (%): 83.55% and 84.87%
  Population Hoechst High Intensity Objects (%): 0%
  Population Membrane Permeable-Phenotype (%): 0.32% and 5.43%
  Population Mitochondria Different-Phenotype (%): 0.32% and 5.43%
  Population Mitotic Cells (%): 58.18% and 68.75%
  Population Normal (%): 100%
  Population Pyknosed Nuclei (%): 14.59% and 10.53%
  Population Tubulin-Different-Phenotype (%): 0.63% and 0%
  Total Cell Count: 377 and 152
[3]
  Population Apoptotic (%): 38.78% and 38.46%
  Population Fragmented Nuclei (%): 1.97% and 1.6%
  Population Healthy Nuclei (%): 88.36% and 84.57%
  Population Hoechst High Intensity Objects (%): 0.2% and 0%
  Population Membrane Permeable-Phenotype (%): 0.22% and 3.14%
  Population Mitochondria Different-Phenotype (%): 0.22% and 3.14%
  Population Mitotic Cells (%): 61.22% and 61.54%
  Population Normal (%): 99.8% and 100%
  Population Pyknosed Nuclei (%): 9.66% and 13.83%
  Population Tubulin-Different-Phenotype (%): 0.89% and 0%
  Total Cell Count: 508 and 188
[4]
  Population Apoptotic (%): 38.46% and 40%
  Population Fragmented Nuclei (%): 2.57% and 1.6%
  Population Healthy Nuclei (%): 87.15% and 87.77%
  Population Hoechst High Intensity Objects (%): 0%
  Population Membrane Permeable-Phenotype (%): 0.91% and 5.45%
  Population Mitochondria Different-Phenotype (%): 0.23% and 3.03%
  Population Mitotic Cells (%): 61.54% and 60%
  Population Normal (%): 100%
  Population Pyknosed Nuclei (%): 10.28% and 10.64%
  Population Tubulin-Different-Phenotype (%): 0.91% and 1.21%
  Total Cell Count: 506 and 188
[5]
  Population Apoptotic (%): 48.15% and 60%
  Population Fragmented Nuclei (%): 1.9% and 2.52%
  Population Healthy Nuclei (%): 90.4% and 84.91%
  Population Hoechst High Intensity Objects (%): 0.09% and 0%
  Population Membrane Permeable-Phenotype (%): 0.84% and 0.74%
  Population Mitochondria Different-Phenotype (%): 0% and 3.7%
  Population Mitotic Cells (%): 51.85% and 40%
  Population Normal (%): 99.91% and 100%
  Population Pyknosed Nuclei (%): 7.7% and 12.58%
  Population Tubulin-Different-Phenotype (%): 0.63% and 0%
[6]
  Population Apoptotic (%): 25.3% and 58.62%
  Population Fragmented Nuclei (%): 3.4% and 3.18%
  Population Healthy Nuclei (%): 88.05% and 87.58%
  Population Hoechst High Intensity Objects (%): 0%
  Population Membrane Permeable-Phenotype (%): 1.29% and 2.18%
  Population Mitochondria Different-Phenotype (%): 0.12% and 3.27%
  Population Mitotic Cells (%): 74.7% and 41.38%
  Population Normal (%): 100%
  Population Pyknosed Nuclei (%): 8.55% and 9.24%
  Population Tubulin-Different-Phenotype (%): 0.94% and 0%
